Legend:
P388 [1] = assay: Number of cures from P388 leukemia in CD2F1 male mice as tumor-free survivors after day 60.; type: functional; conditions: for Cures (survivors/total): Mus musculus
Outline: (§1)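 Cures in P388-bearing CD2F1 male mice: 10^6 tumor cells ip on day 0, then ip treatment daily on days 1-9 in groups of six. Animals were observed up to 60 days, and tumor-free survivors were counted as cures.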

P388 [2] = assay: Compound was tested for its antineoplastic activity against P388 leukemia in CD2F1 male mice and the average percentage weight change on day 5 was measured.; type: functional
Outline: (§2)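 Toxicity readout in the P388 model: CD2F1 male mice given 10^6 cells ip on day 0, then daily ip dosing for 9 days from day 1. Average percentage body-weight change on day 5 was taken as the measure of drug toxicity.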

L1210 [3] = conditions: Mus musculus, at 100 mg/kg/day
L1210 [4] = conditions: Mus musculus
L1210 [5] = conditions: Mus musculus; remark: listed apart in the source
P388 [6] = assay: Antineoplastic activity against P388 leukemia in CD2F1 male mice and the percent increase in life span was measured on day 30.; type: functional
Outline: (§3)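 P388 leukemia: CD2F1 male mice (18-20 g, six per group) received 10^6 cells ip on day 0. Drug injected ip daily on days 1-9. Survival followed 30 days, with some groups to 60 days. Activity read as treated/control mean survival time (T/C), with %ILS calculated as [(T - C)/C] × 100. NCI protocol.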

P388 [7] = assay: Antineoplastic activities against P388 leukemia in CD2F1 male mice.; type: functional; outline: as §3
L1210 [8] = conditions: Mus musculus, at 100 mg/kg/day; remark: listed apart in the source
L1210 [9] = assay: Compound was tested for anticancer activities against L1210 leukemia in CD2F1 male mice at dose of 50 mg/kg per day; type: functional, Mus musculus
L1210 [10] = assay: Anticancer activities against L1210 leukemia in CD2F1 male mice at dose of 50 mg/kg per day; type: functional; conditions: Mus musculus
L1210 [11] = assay: Compound was tested for anticancer activities against L1210 leukemia in CD2F1 male mice at dose of 50 mg/kg per day; 12.0/7; type: functional, Mus musculus
L1210 [12] = assay: Compound was tested for anticancer activities against L1210 leukemia in CD2F1 male mice at dose of 50 mg/kg per day; 0/6; type: functional, Mus musculus
P388 [13] = assay: Compound was tested for its antineoplastic activities against P388 leukemia in CD2F1 male mice.; type: functional, Mus musculus; outline: as §3
[14] = Therapeutic ratio as optimum dose/dose ILS40; conditions: read-out: Therapeutic ratio
Outline: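 Therapeutic ratio derived from the P388/L1210 survival data (CD2F1 male mice, ip daily dosing days 1-9). Optimum dose is the daily dose giving maximum increase in life span. ILS40 dose is the daily dose giving a 40% increase in life span over controls.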

P388 [15] = assay: Compound was tested for number of cures from P388 leukemia in CD2F1 male mice as tumor-free survivors after day 60; 3/6; type: functional, Mus musculus; outline: as §1
P388 [16] = assay: Compound was tested for its antineoplastic activity against P388 leukemia in CD2F1 male mice and the percent increase in life span was measured on day 30.; type: functional, Mus musculus; outline: as §3
L1210 [17] = assay: (§4) Compound was tested for anticancer activities against L1210 leukemia in CD2F1 male mice at dose of 6.5 mg/kg per day; type: functional, Mus musculus
P388 [18] = assay: Antineoplastic activity against P388 leukemia in CD2F1 male mice and the average percentage weight change on day 5 was measured.; type: functional, Mus musculus; outline: as §2
L1210 [19] = assay: Compound was tested for anticancer activities against L1210 leukemia in CD2F1 male mice at dose of 6.5 mg/kg per day; 0/6; type: functional, Mus musculus
L1210 [20] = assay: as §4; type: functional; conditions: Mus musculus
L1210 [21] = conditions: Mus musculus; remark: listed apart in the source
L1210 [22] = assay: Compound was tested for anticancer activities against L1210 leukemia in CD2F1 male mice at dose of 25 mg/kg per day; type: functional; conditions: Mus musculus
L1210 [23] = assay: Compound was tested for anticancer activities against L1210 leukemia in CD2F1 male mice at dose of 25 mg/kg per day; 0/6; type: functional, Mus musculus
L1210 [24] = assay: Compound was tested for anticancer activity against L1210 leukemia in CD2F1 male mice at dose of 25 mg/kg per day; type: functional, Mus musculus
L1210 [25] = assay: Compound was tested for anticancer activity against L1210 leukemia in CD2F1 male mice at dose of 25 mg/kg per day; 8.6/7; type: functional, Mus musculus
L1210 [26] = assay: Compound was tested for anticancer activity against L1210 leukemia in CD2F1 male mice at dose of 50 mg/kg per day; type: functional, Mus musculus
P388 [27] = assay: Compound was tested for number of cures from P388 leukemia in CD2F1 male mice as tumor-free survivors after day 60; 6/6; type: functional, Mus musculus; outline: as §1
L1210 [28] = assay: Compound was tested for anticancer activity against L1210 leukemia in CD2F1 male mice at dose of 50 mg/kg per day; 12.6/7; type: functional, Mus musculus
L1210 [29] = type: functional, Mus musculus
L1210 [30] = type: functional, Mus musculus; remark: listed apart in the source
L1210 [31] = assay: animal or person; type: functional; conditions: Mus musculus
L1210 [32] = type: functional, Mus musculus; conditions: at 100 mg/kg/day
P388 [33] = assay: Compound was tested for its antineoplastic activity against P388 leukemia in CD2F1 male mice.; type: functional, Mus musculus; outline: as §3

Work on `CC1(C)CC(NC(=O)NP(=O)(N2CC2(C)C)N2CC2(C)C)CC(C)(C)N1[O]` (stereo not given) yielded a Cures (survivors/total) (P388 [1]) of 0, a Weight change on day 5 (P388 [2]; Mus musculus) of 7.3% and an ILS (L1210 [3]) of 64%. For the same molecule, the T/C survival days (L1210 [4]) was 11.5, the Survivors at day 30 (L1210 [5]) was 0 and the ILS (P388 [6]; Mus musculus) was 62%. The Optimal dose (P388 [7]; Mus musculus) was 90 and the T/C (L1210 [8]) was 164%.
For `CC1(C)CC(NC(=O)NP(=O)(N2CC2)N2CC2)C(C)(C)N1[O]` (stereo not given), the T/C (L1210 [9]) was 172%, the ILS at 50 mg/kg/day (L1210 [10]) was 72% and the ILS (P388 [6]) was 178%. For the same molecule, the T/C survival days (L1210 [11]) was 12, the “Survivors at day 30” value (L1210 [12]) was 0 and the ILS40 (P388 [13]) was 4 mg/kg/day. It also gave a selectivity ratio [14] of 22.5, a Cures (P388 [15]) of 3 survivors/total and an ILS max (P388 [16]) of 387%. The Optimal dose (P388 [7]) was 90.
`S=P(N1CC1)(N1CC1)N1CC1` [THIOTEPA] gave a Cures (P388 [1]) of 0 survivors/total, a T/C (L1210 [17]) of 155% and an ILS (P388 [6]) of 141%. For the same molecule, the “Weight change on day 5” value (P388 [18]) was -2.1%, the ILS40 (P388 [13]) was 2.18 mg/kg/day and the “Survivors at day 30” value (L1210 [19]) was 0. For the same molecule, the selectivity ratio [14] was 2.75, the ILS at 6.5 mg/kg/day (L1210 [20]) was 55% and the Optimal dose (P388 [7]) was 6.
With `CC1(C)CC(NC(=O)NP(=O)(N2CC2(C)C)N2CC2(C)C)C(C)(C)N1[O]` (stereo not given) the Cures (survivors/total) (P388 [1]) was 0, the ILS (L1210 [3]) was 48% and the T/C survival days (L1210 [21]) was 10.4. The Survivors at day 30 (L1210 [5]) was 0, the ILS (P388 [6]; Mus musculus) was 56% and the Weight change on day 5 (P388 [18]; Mus musculus) was 6.2%. It also gave an Optimal dose (P388 [7]; Mus musculus) of 90 and a T/C (L1210 [8]) of 148%.
In the case of `O=c1[nH]cc(F)c(=O)[nH]1` [FLUOROURACIL], the Cures (P388 [1]) is reported as 0 survivors/total, the ILS (P388 [6]) is reported as 79% and the “Weight change on day 5” value (P388 [18]) is reported as -4%. For the same molecule, the Optimal dose (P388 [7]) was 200.
`CC1(C)CC(OP(=S)(N2CC2)N2CC2)CC(C)(C)N1[O]` gave an ILS (P388 [6]) of 103%, a selectivity ratio [14] of 5.15 and an Optimal dose (P388 [7]) of 12.
Molecule `CC1(C)CC(NP(=S)(N2CC2)N2CC2)CC(C)(C)N1[O]` has an ILS (P388 [6]) of 96%, a selectivity ratio [14] of 2.73 and an Optimal dose (P388 [7]) of 25.
With `O=P(N1CC1)(N1CC1)N1CC1` [TEPA] the Cures (P388 [1]) was 0 survivors/total, the ILS (P388 [6]) was 135% and the “Weight change on day 5” value (P388 [18]) was -4%. For the same molecule, the ILS40 (P388 [13]) was 2.75 mg/kg/day, the selectivity ratio [14] was 2.2 and the Optimal dose (P388 [7]) was 6.
In the case of `CC1(C)CC(NC(=O)NP(=O)(N2CC2)N2CC2)CC(C)(C)N1[O]`, the ILS at 25 mg/kg/day (L1210 [22]) is reported as 23%, the “Weight change on day 5” value (P388 [2]) is reported as -2.4% and the “Survivors at day 30” value (L1210 [23]) is reported as 0. It also gave a T/C (L1210 [24]) of 123%, a T/C survival days (L1210 [25]) of 8.6 and a T/C (L1210 [26]) of 181%. For the same molecule, the Cures (P388 [27]) was 6 survivors/total, the T/C survival days (L1210 [28]) was 12.6 and the ILS at 50 mg/kg/day (L1210 [10]) was 81%. For the same molecule, the T/C survival days (L1210 [29]) was 14, the ILS (P388 [6]) was 170% and the “Survivors at day 30” value (L1210 [12]) was 0. For the same molecule, the “Survivors at day 30” value (L1210 [30]) was 0, the ILS at 100 mg/kg/day (L1210 [31]) was 115% and the selectivity ratio [14] was 26.5. The ILS max (P388 [16]) was 439%, the T/C (L1210 [32]) was 215% and the ILS40 (P388 [33]) was 3.4 mg/kg/day. The Optimal dose (P388 [33]) was 90.

From ChEMBL document CHEMBL1123268 (J Med Chem, 1986)
